Test results from ChEMBL document CHEMBL3632620, “Synthesis, characterization, crystal structure determination and biological screening of novel N-1 and C5 alkyl substituted scaffolds of pyrimidine” (2015).
Converted amounts (≈) assume the structure as drawn. The source made the active and inactive calls. No cut-off for these calls is given here.

Assays:
[1] = system: Salmonella enterica subsp. enterica serovar Abony; assay: Antibacterial activity against Salmonella abony NCTC 6017 assessed as growth inhibition at 25 to 100 ug/ml at 12 hrs by agar well diffusion method; type: functional, organism-based
[2] = system: Staphylococcus epidermidis; assay: Antibacterial activity against Staphylococcus epidermidis ATCC 12228 assessed as growth inhibition at 100 ug/ml after 8 to 24 hrs by agar well diffusion method; type: functional; conditions: for zone of inhibition at 100 µg/mL: read-out: DIZ
Summary of the method: (§1)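 Agar well diffusion on nutrient agar (peptone, yeast extract, NaCl, 2% agar, pH 7). Suspensions were set to 0.5 McFarland in sterile water, final inoculum 5x10^7 CFU/mL. Plates were swabbed and left 15 min, then ~4 mm wells received 100 µL compound in DMSO, with DMSO as control. Plates stood 2 h at room temperature, then 24 h at 37 °C. Inhibition zone diameter was measured.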

[3] = system: Escherichia coli; assay: Antibacterial activity against Escherichia coli ATCC 8739 assessed as growth inhibition at 25 ug/ml after 8 to 24 hrs by agar well diffusion method; type: functional; conditions: read-out: DIZ; summary of the method: as §1
[4] = system: Staphylococcus aureus; assay: Antibacterial activity against Staphylococcus aureus ATCC 6538P assessed as growth inhibition at 100 ug/ml after 8 to 24 hrs by agar well diffusion method; type: functional; conditions: read-out: DIZ; summary of the method: as §1
[5] = system: Salmonella enterica subsp. enterica serovar Abony; assay: Antibacterial activity against Salmonella abony NCTC 6017 assessed as growth inhibition at 100 ug/ml after 8 to 24 hrs by agar well diffusion method; type: functional; conditions: read-out: DIZ; summary of the method: as §1
[6] = system: Salmonella enterica subsp. enterica serovar Abony; assay: Antibacterial activity against Salmonella abony NCTC 6017 after 24 to 48 hrs; type: functional
Summary of the method: (§2)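 Broth MIC in nutrient broth, pH 7.0. Inoculum came from a 16 h culture set to 0.5 McFarland, then diluted 10-fold to 1.2x10^7 CFU/mL. Compounds went from a 4 mg/mL DMSO stock to final 250 to 0.03 µg/mL. Controls were inoculum without compound and compound without inoculum. Incubation was 24-48 h at 37 °C. Then 5 µL was spotted onto agar for 24 h at 37 °C. MIC is the lowest concentration with no visible growth.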

[7] = system: Staphylococcus aureus; assay: Antibacterial activity against Staphylococcus aureus ATCC 6538P after 24 to 48 hrs; type: functional; summary of the method: as §2
[8] = system: Staphylococcus aureus; assay: Antibacterial activity against Staphylococcus aureus ATCC 6538P assessed as growth inhibition at 25 ug/ml after 8 to 24 hrs by agar well diffusion method; type: functional; conditions: read-out: DIZ; summary of the method: as §1
[9] = system: Salmonella enterica subsp. enterica serovar Abony; assay: Antibacterial activity against Salmonella abony NCTC 6017 assessed as growth inhibition at 25 ug/ml after 8 to 24 hrs by agar well diffusion method; type: functional; conditions: read-out: DIZ; summary of the method: as §1
[10] = system: Staphylococcus aureus; assay: Antibacterial activity against Staphylococcus aureus ATCC 6538P assessed as growth inhibition at 25 to 100 ug/ml at 12 hrs by agar well diffusion method; type: functional, organism-based
[11] = system: Staphylococcus epidermidis; assay: Antibacterial activity against Staphylococcus epidermidis ATCC 12228 assessed as growth inhibition at 25 ug/ml after 8 to 24 hrs by agar well diffusion method; type: functional; summary of the method: as §1
[12] = system: Escherichia coli; assay: Antibacterial activity against Escherichia coli ATCC 8739 after 24 to 48 hrs; type: functional; summary of the method: as §2
[13] = system: Staphylococcus epidermidis; assay: Antibacterial activity against Staphylococcus epidermidis ATCC 12228 assessed as growth inhibition at 25 to 100 ug/ml at 12 hrs by agar well diffusion method; type: functional, organism-based
[14] = system: Staphylococcus epidermidis; assay: Antibacterial activity against Staphylococcus epidermidis ATCC 12228 after 24 to 48 hrs; type: functional; summary of the method: as §2
[15] = system: Escherichia coli; assay: Antibacterial activity against Escherichia coli ATCC 8739 assessed as growth inhibition at 25 to 100 ug/ml at 12 hrs by agar well diffusion method; type: functional, organism-based
[16] = system: Escherichia coli; assay: Antibacterial activity against Escherichia coli ATCC 8739 assessed as growth inhibition at 100 ug/ml after 8 to 24 hrs by agar well diffusion method; type: functional; conditions: read-out: DIZ; summary of the method: as §1

Row | SMILES | Activity [1] | zone of inhibition at 100 µg/mL [2] [mm] | zone of inhibition at 25 µg/mL [3] [mm] | zone of inhibition at 100 µg/mL [4] [mm] | zone of inhibition at 100 µg/mL [5] [mm] | MIC [6] [µg/mL] | MIC [7] [µg/mL] | zone of inhibition at 25 µg/mL [8] [mm] | zone of inhibition at 25 µg/mL [9] [mm] | Activity [10] | diameter of the inhibition zone (DIZ) [11] | MIC [12] [µg/mL] | Activity [13] | MIC [14] [µg/mL] | Activity [15] | zone of inhibition at 100 µg/mL [16] [mm] | diameter of the inhibition zone (DIZ) [2] | zone of inhibition at 25 µg/mL ([11]; read-out: DIZ) [mm]
1 | CCOC(=O)C1(C)C(C)NC(=O)N(C)C1c1ccc(Cl)cc1 (stereo unspecified) | inactive | 13 | 10 | 16 | 10 | 125 (≈ 385 µM) | 68 (≈ 209 µM) | 12 | 9 | inactive | inactive | 32 (≈ 98.5 µM) | inactive | 68 (≈ 209 µM) | inactive | 14 |  | 
2 | CCOC(=O)C1(C)C(C)NC(=S)N(C)C1c1ccccc1 (stereo unspecified) | inactive |  | 14 | 13 | 18 | 32 (≈ 104 µM) | 68 (≈ 222 µM) | 10 | 16 | inactive | inactive | 16 (≈ 52.2 µM) | inactive | > 250 | inactive | 21 | inactive | 
3 | O=C(N[C@H](CO)[C@H](O)c1ccc([N+](=O)[O-])cc1)C(Cl)Cl [CHLORAMPHENICOL] |  | 35 | 20 | 28 | 32 | 4 (≈ 12.4 µM) | 8 (≈ 24.8 µM) | 20 | 19 |  |  |  |  | 4 (≈ 12.4 µM) |  | 24 |  | 14
4 | CCOC(=O)C1(C)C(C)NC(=O)N(C)C1c1ccc(OC)cc1 (stereo unspecified) | inactive |  | 13 | 12 | 13 | 68 (≈ 212 µM) | 68 (≈ 212 µM) | 10 | 10 | inactive | inactive | 68 (≈ 212 µM) | inactive | > 250 | inactive | 14 | inactive | 
5 | CCOC(=O)C1(C)C(C)NC(=S)N(C)C1c1ccc(Cl)cc1 (stereo unspecified) | inactive |  | 20 | 23 | 28 | 8 (≈ 23.5 µM) | 16 (≈ 46.9 µM) | 18 | 18 | inactive | inactive | 16 (≈ 46.9 µM) | inactive | > 250 | inactive | 20 | inactive | 
6 | CCOC(=O)C1(C)C(C)NC(=O)N(C)C1c1ccc(N(C)C)cc1 (stereo unspecified) | inactive |  | 10 | 16 | 22 | 16 (≈ 48 µM) | 32 (≈ 96 µM) | 12 | 10 | inactive | inactive | 68 (≈ 204 µM) | inactive | > 250 | inactive | 14 | inactive | 
